# XBP1 UPR activ: adaptive UPR (XBP1) activation. AID 463104. CHO-XBP1 luciferase reporter, IRE1-XBP1 UPR activation, luminescence; percent of tunicamycin response, DMSO as zero. 330,000 compounds, 0.33% hits. activation, % at 20 µM;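 active = versus positive control, 20 µM dose yields 30% or more activation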;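 also: 100% = tunicamycin at 10 µg/mL and 0% = DMSO only wells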
#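 Material: CHO-XBP1 cells stably carrying IRE1-XBP1-driven luciferase reporter / Amount: 1000 cells per well / Compound: 20 µM, 1% DMSO / Times: 6 h treatment, 37 °C / Detection: luciferase luminescence / Measure: % activation of reporter signal versus tunicamycin and DMSO controls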
# TLR4 MyD88 comp: inhibitors of human TLR4-MyD88 binding. 200,000 compounds, 0.18% hits. O00206+Q99836. inhibition, % at 8.4 µM. AID 861. HeLa CL3-4 TLR4/MyD88 BLA complementation, FRET ratio; in the data active = inhibition above about 25%;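 also: 0% = vehicle and 100% = reference inhibitor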
# NOD2-RIPK2 inh: NOD2-RIPK2 protein interaction inhibition; O43353; CHO BLA complementation NOD2-RIPK2, CCF4 ratio; inhibition, % at 4.98 µM; 360,000 compounds, 0.38% hits; in the data active = inhibition above about 21%;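 also: 0% = vehicle only and 100% = reference blocker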
# Target sequence (O43353 whole entry, looked up): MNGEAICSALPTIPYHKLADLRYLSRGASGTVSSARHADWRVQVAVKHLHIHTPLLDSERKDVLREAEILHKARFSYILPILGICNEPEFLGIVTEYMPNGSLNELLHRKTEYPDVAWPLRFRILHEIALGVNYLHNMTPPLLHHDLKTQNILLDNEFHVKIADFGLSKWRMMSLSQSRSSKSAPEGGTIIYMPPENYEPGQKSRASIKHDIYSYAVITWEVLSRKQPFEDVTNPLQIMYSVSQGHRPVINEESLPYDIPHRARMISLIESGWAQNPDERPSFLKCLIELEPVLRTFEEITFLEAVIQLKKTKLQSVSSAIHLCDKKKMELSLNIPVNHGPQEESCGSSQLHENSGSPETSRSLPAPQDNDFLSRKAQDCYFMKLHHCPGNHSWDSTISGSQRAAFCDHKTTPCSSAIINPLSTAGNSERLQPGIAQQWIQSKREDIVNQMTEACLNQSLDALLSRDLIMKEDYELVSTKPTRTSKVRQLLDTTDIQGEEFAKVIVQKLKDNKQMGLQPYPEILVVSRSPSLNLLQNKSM
# TLR9-MyD88 inh: inhibitors of human TLR9-MyD88 binding | CHO BLA complementation TLR9-MyD88, CCF4 FRET ratio | AID 504734 | inhibition, % at 4.98 µM | 340,000 compounds, 0.21% hits;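 active = inhibition above the mean over all tested compounds plus 3 SD, cut at about 21% in these data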;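 also: 0% = DMSO only wells and 100% = clavulanate BLA inhibitor control wells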
# CHOP inhibitor: CHOP inhibition in unfolded protein response. CHO-K1 CHOP-promoter luciferase, tunicamycin-induced, 15-18 h. inhibition, % at 10 µM. 220,000 compounds, 3.8% hits. AID 2732;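 active = compounds that reduced the stress-induced luciferase reporter signal by more than about 70% of percent inhibition, limit read from the data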;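 also: 0% = tunicamycin plus vehicle and 100% = wells without tunicamycin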
# CHOP UPR activ: apoptotic UPR (CHOP) activation; CHO-CHOP luciferase reporter, luminescence; percent of tunicamycin response over DMSO baseline; activation, % at 10 µM; 330,000 compounds, 0.34% hits;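 active = at 10 µM dose, activation of 40% or more, normalized to positive control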;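 also: 100% = tunicamycin at 10 µg/mL and 0% = DMSO alone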
#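 Evaluation: % reporter activation, DMSO baseline versus tunicamycin full activation; System: CHO-CHOP luciferase reporter cell line; Input: 500 cells/well; Incubation: 6 h compound treatment, 37 °C; Measured by: Steady-Glo luciferase luminescence; Dosing: one dose, 10 µM in 0.5% DMSO; Buffer or medium: F12 medium, 10% FBS; Benchmarks: positive tunicamycin 10 µg/mL, negative DMSO alone.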
# * marks the source's active call; other numbers are inactive results; · = no result shown. This excerpt belongs to a sample that is enriched for hits.
SMILES,XBP1 UPR activ,TLR4 MyD88 comp,NOD2-RIPK2 inh,TLR9-MyD88 inh,CHOP inhibitor,CHOP UPR activ
N#C/C(=C\c1cn[nH]c1-c1ccc(Cl)cc1)C(=O)NC1CC1,4,7,3,7,-13,1
Cc1cccc(C)c1OCc1nnc(NC(=O)CSc2ccc(Cl)cc2)s1,0,-1,6,-2,83*,2
O=C(Cn1c(=O)sc2ccccc21)NCc1ccccn1,2,-11,-11,-5,75*,3
CCc1nnc(NC(=O)Cn2nc(-c3ccccc3OC)ccc2=O)s1,-1,-5,9,9,70*,-1
Cc1cn([C@H]2C[C@H](O)[C@@H](CNCC3=Cc4cc(O)ccc4OC3)O2)c(=O)[nH]c1=O,·,·,-4,-1,·,·
CC(=O)c1ccc(N2CCC(c3cc(-c4ccc(Cl)cc4)n[nH]3)CC2)c([N+](=O)[O-])c1,6,4,-5,-6,61,8
COc1cc(C)ccc1OCCOc1ccccc1Cl,2,3,-1,-17,76*,7
COc1ccc2nc3ccccc3nc2c1NC(=O)c1ccc(Cl)cc1,1,-11,1,-6,-8,1
CCOC(=O)c1c(NC(=S)NC)sc2c1CC(C)(C)SC2,-3,-1,-7,-3,95*,-1
COc1ccc(CCNC(=O)Nc2nnc([C@H]3C[C@H](O)[C@@H](CO)O3)s2)cc1OC,·,·,8,·,·,·
Cc1cc(C)cc(Oc2nc(C(F)(F)F)nc3ccccc23)c1,-1,-1,-8,4,72*,0
C=CCOc1nc2c(c(=O)n(C)c(=O)n2C)n1Cc1ccc(Cl)cc1,2,6,-13,-3,82*,8
COc1cccc(N(C(=O)Cn2nnc(-c3ccc(Cl)cc3)n2)C(C(=O)NCC2CCCO2)c2ccc(C)cc2)c1 (stereo not given),4,12,-3,-3,80*,1
COc1ccc(/C=N/Nc2nnc(Cc3ccc(OC)c(OC)c3)c(=O)[nH]2)cc1OC,2,3,6,-4,18,-1
O=C(OCc1ccc(Cl)cc1)c1cnccn1,-1,-2,-4,-5,82*,-2
CC1C/C(=C/c2ccco2)C(=O)/C(=C/c2ccco2)C1 (stereo not given),2,0,·,·,-10,6
O=C(N/N=C/c1cccs1)c1cccc(S(=O)(=O)Nc2ccc(Cl)cc2)c1,-1,-8,-1,-6,7,-2
CCCCNS(=O)(=O)c1ccc2nc(-c3cccnc3)cc(C(=O)NC(C)CC)c2c1 (stereo not given),-3,-4,-5,1,101*,-3
COc1ccc(-c2ccc3oc(-c4ccsc4)cc(=O)c3c2)cc1F,3,·,-2,-17,·,2
CC(SC1=NCCS1)C(=O)Nc1nnc(-c2ccc(Cl)cc2)s1 (stereo not given),-3,-8,1,-8,87*,10
CC(C)=CC(=O)OCC(=O)Nc1ccc(Cl)cn1,3,7,-9,-3,75*,-2
COC(=O)[C@@]1(Sc2ccc(OC)cc2)CC(=O)N[C@@H]1c1ccccc1,·,·,-10,·,·,·
N#Cc1cnn(-c2ccc([N+](=O)[O-])cc2[N+](=O)[O-])c1N,·,·,0,8,·,·
Cc1cc(C(=O)COC(=O)c2cccnc2Cl)c(C)n1CC1CCCO1 (stereo not given),-14,-3,6,5,80*,-8
COc1ccc(CC(=O)Nc2cccc(-c3nnc(-c4ccc(C)cc4)o3)c2)cc1OC,-3,9,-3,2,76*,-5
SMILES,XBP1 UPR activ,TLR4 MyD88 comp,NOD2-RIPK2 inh,TLR9-MyD88 inh,CHOP inhibitor,CHOP UPR activ
COc1ccc(NC(=O)NC2(C)CCS(=O)(=O)C2)cc1 (stereo not given),-3,·,-4,-1,·,0
O=C(Nc1ccc(F)cc1)c1cnc(-c2ccccc2)nc1-c1ccccc1,5,0,-4,1,81*,1
CN(C)S(=O)(=O)c1cccc(NC(=O)c2cccc(S(=O)(=O)N3CCCCCC3)c2)c1,1,·,-11,-4,·,-1
CC(C)c1nc2sc3c(NCc4ccco4)ncnc3c2c2c1COC(C)(C)C2,8,-4,6,0,78*,1
Cc1cc(C(=O)N/N=C/c2cc(Br)ccc2OC(=O)c2ccc(Br)cc2)n[nH]1,8,9,·,·,67,4
Cc1[nH]c2ccccc2c1/C=N/NC(=O)c1ccccc1,10,·,4,3,·,1
COc1ccc(S(=O)(=O)Cc2ccc(C(=O)N3CCN(c4cccc(C)c4C)CC3)o2)cc1,-5,7,1,-5,71*,-1
COn1c(-c2ccc(Cl)cc2)nc2ccc(Cl)cc21,0,-16,-8,11,74*,4
Cc1cccc(C)c1NC(=O)CSc1nc2ccccc2c(=O)[nH]1,-2,7,1,-10,71*,4
C[C@@H]1CN([C@H](C)CO)C(=O)CCCn2nncc2CO[C@@H]1CN(C)C(=O)CCC(F)(F)F,·,·,-6,1,·,·
CC(=O)N1CCC(C(=O)c2ccc(Cl)cc2)CC1,-3,-6,2,-3,89*,-2
COc1cccc(NCc2cc(=O)oc3cc(-c4ccccc4)c(O)cc23)c1,0,-1,6,-3,82*,3
O=C(c1ccc(Cl)cc1)C(Cn1cncn1)C(Sc1ccccc1)c1ccccc1 (stereo not given),0,10,2,-11,78*,1
CCOc1ccc(-c2nc(N)ncc2-c2ccccc2)c(O)c1,2,-11,2,-1,91*,1
CCCCc1c(C)c(C#N)c2nc3ccccc3n2c1Cl,·,-1,·,·,106*,·
CN(C)S(=O)(=O)c1cc(C(=O)Nc2ccccc2C(=O)NC2CC2)ccc1Cl,6,·,-3,-4,·,-1
COc1ccc(Cc2c(-c3cccc(Cl)c3)nc3c(C)cc(Br)cn23)c(C)c1,·,·,0,·,·,·
Cc1[nH]n(C(N)=S)c(=O)c1N=Nc1cccc([N+](=O)[O-])c1C,-2,·,-14,-1,·,4
COc1ccc(NC(=O)Cn2cnc3c(cnn3-c3ccc(C)c(C)c3)c2=O)c(OC)c1,-1,-14,-2,-8,82*,1
Cc1sc(NC(=O)c2ccco2)c(C(c2ccc(F)cc2)N2CCN(C)CC2)c1C (stereo not given),1,14,6,-5,39,1
Cc1ccc(C)c(NC(=O)CN(C)C(=O)[C@@H](NC(N)=O)C(C)C)c1,-3,2,2,5,7,-2
Cc1ccccc1OCc1nc(-c2ccc(Br)o2)no1,6,2,-6,9,84*,4
